# Data: ChEMBL document CHEMBL5724801, “EUbOPEN Chemogenomics Library - Multiplex” (2024)
# Values joined by “and” are separate entries in the source; they are usually repeats but may differ in a detail not shown here. Identical values can stand only once.
# Test system: HEK-293T
# Test: Multiplex assay against HEK293T
# Assay type: toxicity, cell-based
# Conditions: human
# Method in brief: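 Imaging took place on a CQ1 microscope at 37°C and 5% CO2 once compound had been added to live cells stained at seeding with Hoechst33342, BioTracker Green Microtubule Cytoskeleton Dye, MitoTracker Red and Annexin V Alexa Fluor 680. CellPathfinder machine-learning gating classed cells as Hoechst high-intensity objects or normal cells, classed normal cells as having healthy, pyknosed or fragmented nuclei, and classed pyknosed cells as mitotic or apoptotic. Tubulin, mitochondrial-mass and membrane-permeability phenotypes are per cents of the healthy-nucleus cells.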
# [1] = 12 h, 1 µM, compound concentration 1 uM
# [2] = 12 h, 10 µM, compound concentration 10 uM
# [3] = 24 h, 1 µM, compound concentration 1 uM
# [4] = 24 h, 10 µM, compound concentration 10 uM
# [5] = 48 h, 1 µM, compound concentration 1 uM
# [6] = 48 h, 10 µM, compound concentration 10 uM
smiles,measurement,setting,value
Cc1noc(C)c1-c1cnc2c(-c3ccc(C(=O)O)cc3)cn([C@@H](C)c3ccccn3)c2c1 [PLX-51107],Population Apoptotic (%),[1],5.67% and 10.17%
same,Population Fragmented Nuclei (%),[1],1.66% and 3.31%
same,Population Hoechst High Intensity Objects (%),[1],0%
same,Population Membrane Permeable-Phenotype (%),[1],0% and 7.14%
same,Population Mitotic Cells (%),[1],94.33% and 89.83%
same,Population Normal (%),[1],100%
same,Population Pyknosed Nuclei (%),[1],40.33% and 78.15%
same,Population Tubulin-Different-Phenotype (%),[1],2.51% and 7.14%
same,Population Apoptotic (%),[2],13.75% and 7.84%
same,Population Healthy Nuclei (%),[2],45.95% and 25.98%
same,Population Hoechst High Intensity Objects (%),[2],0%
same,Population Membrane Permeable-Phenotype (%),[2],0%
same,Population Mitotic Cells (%),[2],86.25% and 92.16%
same,Population Normal (%),[2],100%
same,Population Pyknosed Nuclei (%),[2],51.78% and 54.45%
same,Population Tubulin-Different-Phenotype (%),[2],4.23% and 5.48%
same,Total Cell Count,[2],309 and 281
same,Population Apoptotic (%),[3],9.2% and 11.02%
same,Population Fragmented Nuclei (%),[3],1.19% and 0.87%
same,Population Healthy Nuclei (%),[3],75.73% and 43.91%
same,Population Hoechst High Intensity Objects (%),[3],0%
same,Population Membrane Permeable-Phenotype (%),[3],0%
same,Population Mitochondria Different-Phenotype (%),[3],7.18% and 2.97%
same,Population Mitotic Cells (%),[3],90.8% and 88.98%
same,Population Normal (%),[3],100%
same,Population Pyknosed Nuclei (%),[3],23.08% and 55.22%
same,Population Tubulin-Different-Phenotype (%),[3],0.7% and 3.96%
same,Population Apoptotic (%),[4],10.67% and 13.49%
same,Population Healthy Nuclei (%),[4],62.01% and 40.13%
same,Population Hoechst High Intensity Objects (%),[4],0%
same,Population Membrane Permeable-Phenotype (%),[4],0% and 0.81%
same,Population Mitochondria Different-Phenotype (%),[4],8.3% and 4.84%
same,Population Mitotic Cells (%),[4],89.33% and 86.51%
same,Population Normal (%),[4],100%
same,Population Pyknosed Nuclei (%),[4],36.76% and 40.78%
same,Population Tubulin-Different-Phenotype (%),[4],0% and 5.65%
same,Total Cell Count,[4],408 and 309
same,Population Fragmented Nuclei (%),[5],6.3% and 3.02%
same,Population Healthy Nuclei (%),[5],84.08% and 65.66%
same,Population Hoechst High Intensity Objects (%),[5],0.14% and 0%
same,Population Membrane Permeable-Phenotype (%),[5],0.33% and 1.15%
same,Population Mitochondria Different-Phenotype (%),[5],5.35% and 6.9%
same,Population Mitotic Cells (%),[5],94.96% and 79.52%
same,Population Normal (%),[5],99.86% and 100%
same,Population Tubulin-Different-Phenotype (%),[5],0.33% and 2.87%
same,Population Healthy Nuclei (%),[6],78.62% and 47.53%
same,Population Hoechst High Intensity Objects (%),[6],0%
same,Population Membrane Permeable-Phenotype (%),[6],0.21% and 0.65%
same,Population Mitochondria Different-Phenotype (%),[6],10.49% and 12.34%
same,Population Mitotic Cells (%),[6],95.33% and 80.87%
same,Population Normal (%),[6],100%
same,Population Pyknosed Nuclei (%),[6],18.01% and 35.49%
same,Population Tubulin-Different-Phenotype (%),[6],0.43% and 6.49%
same,Total Cell Count,[6],594 and 324
Cl.c1ccc2c(c1)CCC[C@H]2Nc1nc2ccccc2[nH]1,Population Apoptotic (%),[1],12.41% and 9.85%
same,Population Fragmented Nuclei (%),[1],1.91% and 2.52%
same,Population Hoechst High Intensity Objects (%),[1],0.95% and 0.62%
same,Population Membrane Permeable-Phenotype (%),[1],0.58% and 0%
same,Population Mitotic Cells (%),[1],87.59% and 90.15%
same,Population Normal (%),[1],99.05% and 99.38%
same,Population Pyknosed Nuclei (%),[1],43.63% and 83.02%
same,Total Cell Count,[1],317 and 160
same,Population Apoptotic (%),[2],7.19% and 13.79%
same,Population Fragmented Nuclei (%),[2],2.56% and 5.8%
same,Population Hoechst High Intensity Objects (%),[2],0.57% and 0%
same,Population Membrane Permeable-Phenotype (%),[2],0%
same,Population Mitotic Cells (%),[2],92.81% and 86.21%
same,Population Normal (%),[2],99.43% and 100%
same,Population Pyknosed Nuclei (%),[2],47.58% and 84.06%
same,Total Cell Count,[2],353 and 138
same,Population Apoptotic (%),[3],15.19% and 12.5%
same,Population Fragmented Nuclei (%),[3],2.28% and 0.59%
same,Population Healthy Nuclei (%),[3],64.94% and 28.82%
same,Population Hoechst High Intensity Objects (%),[3],0%
same,Population Membrane Permeable-Phenotype (%),[3],1.6% and 2.04%
same,Population Mitotic Cells (%),[3],84.81% and 87.5%
same,Population Normal (%),[3],100%
same,Population Pyknosed Nuclei (%),[3],32.78% and 70.59%
same,Population Tubulin-Different-Phenotype (%),[3],15.97% and 10.2%
same,Total Cell Count,[3],482 and 170
same,Population Apoptotic (%),[4],10.9% and 23.53%
same,Population Fragmented Nuclei (%),[4],2.57% and 5.7%
same,Population Hoechst High Intensity Objects (%),[4],0%
same,Population Membrane Permeable-Phenotype (%),[4],2.68% and 0%
same,Population Mitochondria Different-Phenotype (%),[4],18.75% and 10%
same,Population Mitotic Cells (%),[4],89.1% and 76.47%
same,Population Normal (%),[4],100%
same,Population Pyknosed Nuclei (%),[4],30.89% and 75.32%
same,Population Tubulin-Different-Phenotype (%),[4],23.81% and 10%
same,Population Apoptotic (%),[5],8.15% and 21.05%
same,Population Fragmented Nuclei (%),[5],2.18% and 2.63%
same,Population Healthy Nuclei (%),[5],84.41% and 64.04%
same,Population Hoechst High Intensity Objects (%),[5],0% and 0.44%
same,Population Membrane Permeable-Phenotype (%),[5],3.88% and 2.74%
same,Population Mitochondria Different-Phenotype (%),[5],18.59% and 17.81%
same,Population Mitotic Cells (%),[5],91.85% and 78.95%
same,Population Normal (%),[5],100% and 99.56%
same,Population Pyknosed Nuclei (%),[5],13.41% and 33.33%
same,Population Fragmented Nuclei (%),[6],2.01% and 3.85%
same,Population Healthy Nuclei (%),[6],79.3% and 55.49%
same,Population Hoechst High Intensity Objects (%),[6],0.32% and 0%
same,Population Membrane Permeable-Phenotype (%),[6],5.99% and 1.98%
same,Population Mitochondria Different-Phenotype (%),[6],26.23% and 33.66%
same,Population Mitotic Cells (%),[6],94.35% and 78.38%
same,Population Normal (%),[6],99.68% and 100%
same,Population Pyknosed Nuclei (%),[6],18.69% and 40.66%
